Assay results: ChEMBL document CHEMBL2069284, “Synthesis and selective anticancer activity of steroidal glycoconjugates” (Eur J Med Chem, 2012)

Assays:
HeLa [1] = experiment: Cytotoxicity against human HeLa cells assessed as LDH release at antiproliferative IC50 after 24 hrs; format: cell-based
Method in brief: (§1)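 Membrane damage was measured as LDH released into the culture supernatant 24 h after treatment; Triton X-100 lysis served as the total-lysis reference and DMSO as the vehicle control. For HeLa, CaSki and ViBo, 7500 cells/well were seeded and the medium was replaced after 24 h before treatment. Data are mean ± SD of three independent experiments in triplicate, analyzed by ANOVA with Tukey's test.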

HeLa [2] = experiment: Antiproliferative activity against human HeLa cells after 24 hrs by crystal violet staining-based method; format: functional, cell-based
Method in brief: (§2)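 Cells were cultured in RPMI-1640 with 5% newborn calf serum and benzylpenicillin at 37 °C, 5% CO2, and used in exponential growth. Cells were seeded at 7500/well, grown 24 h, then exposed to a concentration range. Controls received 1% DMSO vehicle. After 24 h, growth was read by crystal violet staining as absorbance at 590 nm, and IC50 was derived.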

PBMC = experiment: Antiproliferative activity against PHA-stimulated and CFSE-labeled human PBMC assessed as proliferation of enriched lymphocyte population at antiproliferative IC50 after 72 hrs by flow cytometric analysis (reference value: 90.13%); format: cell-based
Method in brief: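 Enriched lymphocytes from a normal blood donor were obtained by removing cells adherent after 1 h at 37 °C, 5% CO2, then resuspended in RPMI-1640 at 1 × 10⁶ cells/mL. Cells were CFSE-labeled for 15 min at room temperature in the dark, PHA-stimulated and/or treated, and plated at 2 × 10⁵ cells/well with five replicates. After 72 h at 37 °C, cells were PBS-washed, fixed in 1% formaldehyde, and analyzed by flow cytometry (≥20,000 events).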

Ca-Ski [3] = experiment: Cytotoxicity against human CaSki cells assessed as LDH release at antiproliferative IC50 after 24 hrs; format: cell-based; method in brief: as §1
Ca-Ski [4] = experiment: Antiproliferative activity against human CaSki cells after 24 hrs by crystal violet staining-based method; format: functional, cell-based; method in brief: as §2
[5] = (§3) Antiproliferative activity against human ViBo cells after 24 hrs by crystal violet staining-based method; format: functional, cell-based; method in brief: as §2
ViBo = experiment: as §3; format: functional, cell-based; method in brief: as §2
[6] = Cytotoxicity against human lymphocytes assessed as LDH release at antiproliferative IC50 after 24 hrs; format: cell-based; settings: lymphocyte; method in brief: as §1
[7] = Cytotoxicity against human ViBo cells assessed as LDH release at antiproliferative IC50 after 24 hrs; format: cell-based; method in brief: as §1

| Structure (SMILES) | Activity (HeLa [1]) | IC50 (HeLa [2]) [µM] | inhibition (HeLa [2]) | Activity (PBMC) [%] | Activity (Ca-Ski [3]) | IC50 (Ca-Ski [4]) [µM] | inhibition (Ca-Ski [4]) | IC50 [5] [µM] | inhibition (ViBo) | Activity [6] | Activity [7] |
| --- | --- | --- | --- | --- | --- | --- | --- | --- | --- | --- | --- |
| CC(=O)N[C@H]1[C@H](O[C@H]2CC[C@@]3(C)[C@@H](CC[C@@H]4[C@@H]3CC(=O)[C@]3(C)[C@@H]5[C@H](C[C@@H]43)O[C@]3(CC[C@@H](C)CO3)[C@H]5C)C2)O[C@H](CO)[C@@H](O)[C@@H]1O | Non-toxic | 129 | Dose-dependent effect | 75.59 | Non-toxic | 136 | Dose-dependent effect | > 142 | Dose-dependent effect | Non-toxic | Non-toxic |
| C[C@@H]1CC[C@@]2(OC1)O[C@H]1C[C@H]3[C@@H]4CC=C5C[C@@H](O[C@@H]6O[C@H](CO)[C@@H](O)[C@H](O)[C@H]6N)CC[C@]5(C)[C@H]4CC[C@]3(C)[C@H]1[C@@H]2C.Cl | Non-toxic | 41 | Dose-dependent effect | 78.76 | Non-toxic | 41 | Dose-dependent effect | 82 | Dose-dependent effect | Non-toxic | Non-toxic |
| CC(=O)N[C@H]1[C@H](O[C@H]2CC[C@@]3(C)C(=CC[C@H]4[C@@H]5C[C@@H]6O[C@]7(CC[C@@H](C)CO7)[C@@H](C)[C@@H]6[C@@]5(C)CC[C@@H]43)C2)O[C@H](CO)[C@@H](O)[C@@H]1O | Non-toxic | 81 | Dose-dependent effect | 72.58 | Non-toxic | 80 | Dose-dependent effect | 81 | Dose-dependent effect | Non-toxic | Non-toxic |
